These results are taken from ChEMBL document CHEMBL5653631, “A Potent and Selective ULK1 Inhibitor Suppresses Autophagy and Sensitizes Cancer Cells to Nutrient Stress” (iScience, 2018).

Each structure is given as a SMILES string.

Assay [1] has as its target Mitogen-activated protein kinase 11 (Homo sapiens) (UniProt Q15759). As to the kind of experiment: Inhibition of human recombinant p38beta at 40 nM in presence of ATP by radiometric assay relative to control.
For assay [2], the target named is Protein-tyrosine kinase 6 (Homo sapiens) (UniProt Q13882). As to the kind of experiment: Inhibition of human recombinant BRK at 40 nM in presence of ATP by radiometric assay relative to control. The method, boiled down:
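Part of a radiometric in vitro activity panel of 327 recombinant human kinases. Each kinase was tested in duplicate at one inhibitor concentration. Activity remaining was expressed as a percentage of the vehicle control, and percent inhibition was taken as 100 minus that value.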

Assay [3] has as its target T1, Serine/threonine-protein kinase PLK4 (Homo sapiens) (UniProt O00444).
T1 sequence (whole entry): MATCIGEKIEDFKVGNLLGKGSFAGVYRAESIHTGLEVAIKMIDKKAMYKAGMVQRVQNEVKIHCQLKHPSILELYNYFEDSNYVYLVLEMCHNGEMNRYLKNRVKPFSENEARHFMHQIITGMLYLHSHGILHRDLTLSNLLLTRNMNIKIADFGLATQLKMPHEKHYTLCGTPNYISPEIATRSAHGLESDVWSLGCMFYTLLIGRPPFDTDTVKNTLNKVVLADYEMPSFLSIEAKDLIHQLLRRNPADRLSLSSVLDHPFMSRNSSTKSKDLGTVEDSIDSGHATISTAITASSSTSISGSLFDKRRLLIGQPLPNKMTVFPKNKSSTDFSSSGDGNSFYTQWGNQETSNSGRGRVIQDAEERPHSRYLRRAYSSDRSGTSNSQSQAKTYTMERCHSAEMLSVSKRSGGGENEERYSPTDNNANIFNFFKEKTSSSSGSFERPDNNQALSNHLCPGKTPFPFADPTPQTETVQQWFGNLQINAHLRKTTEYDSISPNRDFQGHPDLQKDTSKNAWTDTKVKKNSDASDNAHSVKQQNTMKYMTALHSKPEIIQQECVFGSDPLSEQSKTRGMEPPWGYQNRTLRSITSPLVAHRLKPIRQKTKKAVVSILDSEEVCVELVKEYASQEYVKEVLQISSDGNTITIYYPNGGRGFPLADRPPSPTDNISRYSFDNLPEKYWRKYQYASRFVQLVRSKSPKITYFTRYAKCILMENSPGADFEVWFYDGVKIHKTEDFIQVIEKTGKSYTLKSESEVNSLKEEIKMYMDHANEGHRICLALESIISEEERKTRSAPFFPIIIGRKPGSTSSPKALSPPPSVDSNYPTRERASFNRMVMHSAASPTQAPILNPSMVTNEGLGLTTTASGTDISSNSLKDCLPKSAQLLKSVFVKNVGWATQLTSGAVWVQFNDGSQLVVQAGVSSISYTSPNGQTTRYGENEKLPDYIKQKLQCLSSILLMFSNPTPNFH
As to the kind of experiment: Inhibition of human recombinant PLK4 at 40 nM related to control ULK1.

In assay [4] the target is Proto-oncogene tyrosine-protein kinase ROS (Homo sapiens) (UniProt P08922). As to the kind of experiment: Inhibition of human recombinant ROS at 500 nM related to control ULK1.
Chain of Proto-oncogene tyrosine-protein kinase ROS (Homo sapiens) (P08922 whole entry): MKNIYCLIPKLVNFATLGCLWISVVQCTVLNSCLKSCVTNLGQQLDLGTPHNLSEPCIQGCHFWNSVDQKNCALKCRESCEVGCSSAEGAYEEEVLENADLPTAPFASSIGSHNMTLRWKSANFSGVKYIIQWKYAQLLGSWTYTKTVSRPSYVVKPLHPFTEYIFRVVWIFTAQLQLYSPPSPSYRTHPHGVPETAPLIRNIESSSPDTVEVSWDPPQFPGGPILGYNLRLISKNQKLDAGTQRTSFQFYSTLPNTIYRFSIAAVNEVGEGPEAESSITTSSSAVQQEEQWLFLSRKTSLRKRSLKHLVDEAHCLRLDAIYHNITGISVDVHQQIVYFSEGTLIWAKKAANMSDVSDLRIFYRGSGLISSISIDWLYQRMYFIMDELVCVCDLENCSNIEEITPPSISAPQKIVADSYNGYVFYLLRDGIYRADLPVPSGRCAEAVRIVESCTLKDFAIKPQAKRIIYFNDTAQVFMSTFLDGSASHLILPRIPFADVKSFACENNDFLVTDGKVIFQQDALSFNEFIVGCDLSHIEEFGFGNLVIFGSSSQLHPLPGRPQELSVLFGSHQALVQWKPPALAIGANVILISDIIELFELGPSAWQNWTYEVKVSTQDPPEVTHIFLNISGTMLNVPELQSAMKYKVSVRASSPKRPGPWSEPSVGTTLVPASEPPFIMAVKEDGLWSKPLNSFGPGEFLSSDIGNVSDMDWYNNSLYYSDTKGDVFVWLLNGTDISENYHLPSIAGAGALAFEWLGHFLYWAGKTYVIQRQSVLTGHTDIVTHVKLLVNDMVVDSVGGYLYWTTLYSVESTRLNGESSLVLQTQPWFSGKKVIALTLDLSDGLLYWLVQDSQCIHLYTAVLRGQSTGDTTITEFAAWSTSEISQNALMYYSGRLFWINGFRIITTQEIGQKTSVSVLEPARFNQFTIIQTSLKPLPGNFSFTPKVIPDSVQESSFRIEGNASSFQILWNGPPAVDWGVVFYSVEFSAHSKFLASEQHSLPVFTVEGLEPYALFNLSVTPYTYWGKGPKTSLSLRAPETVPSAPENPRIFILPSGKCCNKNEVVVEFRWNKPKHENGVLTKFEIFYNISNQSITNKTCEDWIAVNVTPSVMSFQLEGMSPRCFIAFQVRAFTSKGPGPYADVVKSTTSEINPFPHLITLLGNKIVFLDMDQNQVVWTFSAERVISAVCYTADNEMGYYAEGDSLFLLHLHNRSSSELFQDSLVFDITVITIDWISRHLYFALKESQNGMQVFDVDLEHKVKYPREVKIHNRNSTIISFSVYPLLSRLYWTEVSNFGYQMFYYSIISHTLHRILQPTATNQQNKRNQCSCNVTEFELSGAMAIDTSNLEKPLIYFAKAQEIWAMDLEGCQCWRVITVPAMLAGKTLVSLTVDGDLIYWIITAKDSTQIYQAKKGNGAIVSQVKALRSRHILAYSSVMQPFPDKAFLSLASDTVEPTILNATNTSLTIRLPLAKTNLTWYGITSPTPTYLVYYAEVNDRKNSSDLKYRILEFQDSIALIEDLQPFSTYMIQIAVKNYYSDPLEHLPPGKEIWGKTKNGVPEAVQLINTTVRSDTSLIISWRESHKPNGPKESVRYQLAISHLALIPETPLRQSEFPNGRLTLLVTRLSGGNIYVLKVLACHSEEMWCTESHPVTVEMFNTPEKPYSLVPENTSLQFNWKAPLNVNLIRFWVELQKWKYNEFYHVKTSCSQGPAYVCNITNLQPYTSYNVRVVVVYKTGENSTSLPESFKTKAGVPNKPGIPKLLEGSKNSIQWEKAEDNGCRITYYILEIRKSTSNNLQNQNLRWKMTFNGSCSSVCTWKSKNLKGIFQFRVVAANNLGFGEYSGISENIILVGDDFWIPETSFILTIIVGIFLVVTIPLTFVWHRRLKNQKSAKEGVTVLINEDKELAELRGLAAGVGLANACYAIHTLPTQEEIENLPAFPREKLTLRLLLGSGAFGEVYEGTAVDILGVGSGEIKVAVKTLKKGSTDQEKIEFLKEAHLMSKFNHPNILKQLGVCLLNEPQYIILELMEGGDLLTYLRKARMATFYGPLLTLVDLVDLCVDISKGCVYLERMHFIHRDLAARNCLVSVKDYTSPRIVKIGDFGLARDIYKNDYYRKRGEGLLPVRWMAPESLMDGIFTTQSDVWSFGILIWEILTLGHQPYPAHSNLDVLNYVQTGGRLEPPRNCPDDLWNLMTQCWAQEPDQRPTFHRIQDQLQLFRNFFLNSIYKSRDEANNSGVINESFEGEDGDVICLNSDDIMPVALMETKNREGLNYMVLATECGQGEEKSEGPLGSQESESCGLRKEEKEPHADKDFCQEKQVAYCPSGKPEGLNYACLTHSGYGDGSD
Assay [5] addresses T2, Beta-adrenergic receptor kinase 1 (Homo sapiens) (UniProt P25098).
T2 sequence (whole entry): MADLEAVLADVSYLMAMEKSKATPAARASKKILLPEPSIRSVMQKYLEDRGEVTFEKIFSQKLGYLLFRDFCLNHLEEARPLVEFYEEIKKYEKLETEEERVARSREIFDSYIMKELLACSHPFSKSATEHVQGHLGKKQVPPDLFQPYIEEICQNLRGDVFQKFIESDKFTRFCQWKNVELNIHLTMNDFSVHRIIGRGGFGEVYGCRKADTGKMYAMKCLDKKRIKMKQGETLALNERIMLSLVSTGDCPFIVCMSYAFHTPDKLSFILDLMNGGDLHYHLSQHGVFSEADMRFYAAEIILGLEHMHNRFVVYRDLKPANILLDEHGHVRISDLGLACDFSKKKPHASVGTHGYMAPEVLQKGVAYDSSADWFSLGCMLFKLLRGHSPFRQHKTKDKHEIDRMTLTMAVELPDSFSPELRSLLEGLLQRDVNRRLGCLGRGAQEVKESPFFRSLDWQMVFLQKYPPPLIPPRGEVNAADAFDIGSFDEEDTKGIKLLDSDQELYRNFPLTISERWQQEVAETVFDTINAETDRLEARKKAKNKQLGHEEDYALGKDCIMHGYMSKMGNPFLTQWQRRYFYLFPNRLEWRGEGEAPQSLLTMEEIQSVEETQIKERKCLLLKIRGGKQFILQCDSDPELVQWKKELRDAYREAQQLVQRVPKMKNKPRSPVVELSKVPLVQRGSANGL
Briefly: Inhibition of human recombinant BARK1 at 500 nM related to control ULK1.

Assay [6] concerns the target T3, NUAK family SNF1-like kinase 1 (Homo sapiens) (UniProt O60285).
T3 sequence (whole entry): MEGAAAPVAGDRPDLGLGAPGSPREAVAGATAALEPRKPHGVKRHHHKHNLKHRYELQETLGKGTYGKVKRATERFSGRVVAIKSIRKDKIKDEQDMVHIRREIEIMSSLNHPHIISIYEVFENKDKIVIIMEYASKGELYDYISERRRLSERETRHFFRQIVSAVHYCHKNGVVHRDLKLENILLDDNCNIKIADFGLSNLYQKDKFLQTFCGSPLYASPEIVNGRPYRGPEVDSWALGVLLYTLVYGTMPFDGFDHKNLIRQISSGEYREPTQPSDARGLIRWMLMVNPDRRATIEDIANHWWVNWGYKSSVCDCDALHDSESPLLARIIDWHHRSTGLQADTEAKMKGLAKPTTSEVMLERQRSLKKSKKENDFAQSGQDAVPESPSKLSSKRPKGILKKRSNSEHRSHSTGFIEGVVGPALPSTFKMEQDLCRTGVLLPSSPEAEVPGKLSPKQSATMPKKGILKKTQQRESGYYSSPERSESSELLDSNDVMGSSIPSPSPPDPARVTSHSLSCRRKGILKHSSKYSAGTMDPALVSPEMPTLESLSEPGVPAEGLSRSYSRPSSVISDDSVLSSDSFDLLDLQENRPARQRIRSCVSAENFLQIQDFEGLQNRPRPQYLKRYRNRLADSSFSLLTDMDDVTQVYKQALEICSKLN
Briefly: Inhibition of human recombinant NuaK1 at 15 nM in presence of ATP by radiometric assay relative to control.

Chain of Mitogen-activated protein kinase 11 (Homo sapiens) (Q15759 whole entry): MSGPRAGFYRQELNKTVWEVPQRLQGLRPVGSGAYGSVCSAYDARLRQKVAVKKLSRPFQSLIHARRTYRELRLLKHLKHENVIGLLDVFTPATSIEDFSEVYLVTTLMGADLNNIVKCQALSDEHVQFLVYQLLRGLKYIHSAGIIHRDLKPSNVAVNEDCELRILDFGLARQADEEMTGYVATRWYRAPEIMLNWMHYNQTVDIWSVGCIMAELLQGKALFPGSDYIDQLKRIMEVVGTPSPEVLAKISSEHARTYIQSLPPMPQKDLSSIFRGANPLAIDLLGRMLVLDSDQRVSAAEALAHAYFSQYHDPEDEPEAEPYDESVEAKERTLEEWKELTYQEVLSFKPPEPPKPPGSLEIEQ
Chain of Protein-tyrosine kinase 6 (Homo sapiens) (Q13882 whole entry, looked up): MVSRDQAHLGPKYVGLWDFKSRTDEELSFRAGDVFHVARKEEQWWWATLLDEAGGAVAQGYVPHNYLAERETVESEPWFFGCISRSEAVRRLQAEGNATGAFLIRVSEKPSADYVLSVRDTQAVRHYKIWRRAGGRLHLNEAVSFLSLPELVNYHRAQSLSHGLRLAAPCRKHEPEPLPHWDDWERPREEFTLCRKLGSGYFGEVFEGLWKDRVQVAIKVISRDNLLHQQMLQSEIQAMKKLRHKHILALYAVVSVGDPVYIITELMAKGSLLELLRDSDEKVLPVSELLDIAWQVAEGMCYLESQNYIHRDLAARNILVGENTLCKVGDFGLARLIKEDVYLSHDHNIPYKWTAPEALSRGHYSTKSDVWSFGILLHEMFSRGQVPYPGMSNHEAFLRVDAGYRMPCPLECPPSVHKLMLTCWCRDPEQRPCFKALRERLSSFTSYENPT

By inhibition is commonly meant the drop in the measured response relative to a control, in per cent. Turning to `O=C(N[C@@H](C1CC1)C(F)(F)F)c1cc(-c2cnn3cc(-c4ccc(F)cc4)cnc23)cs1`, the inhibition stood at 10% in assay [1] and 0% in assay [2]. Besides, in assay [3], the fold change (FC) came out at 0.1.
On to `CNC(=O)c1ccccc1Oc1nc(Nc2cc(OC)c(OC)c(OC)c2)ncc1Br`, for which the fold change (FC) is 0 in assay [4] and 0.11 in assay [5].
For the molecule `CC(C)[C@H](NC(=O)c1cc(-c2cnn3cc(-c4ccc(OCCN5CCCCC5)cc4)cnc23)cs1)C(F)(F)F`, the inhibition in assay [6] amounted to 27%.
